# Data as given in ChEMBL document CHEMBL1221219, “Selective blockade of 2-arachidonoylglycerol hydrolysis produces cannabinoid behavioral effects” (Nat Chem Biol, 2009).
# Activity calls are given as the source filed them. No cut-off for these calls is given here.
# Assays:
# [1] = target: Cannabinoid receptor 1 (Homo sapiens) (UniProt P21554); experiment: Displacement of [3H]rimonabant from CB1 in cerebellar membrane after 90 mins by liquid scintillation; type: cell membranes; conditions: Cerebellum
# Sequence of Cannabinoid receptor 1 (Homo sapiens) (P21554 whole entry): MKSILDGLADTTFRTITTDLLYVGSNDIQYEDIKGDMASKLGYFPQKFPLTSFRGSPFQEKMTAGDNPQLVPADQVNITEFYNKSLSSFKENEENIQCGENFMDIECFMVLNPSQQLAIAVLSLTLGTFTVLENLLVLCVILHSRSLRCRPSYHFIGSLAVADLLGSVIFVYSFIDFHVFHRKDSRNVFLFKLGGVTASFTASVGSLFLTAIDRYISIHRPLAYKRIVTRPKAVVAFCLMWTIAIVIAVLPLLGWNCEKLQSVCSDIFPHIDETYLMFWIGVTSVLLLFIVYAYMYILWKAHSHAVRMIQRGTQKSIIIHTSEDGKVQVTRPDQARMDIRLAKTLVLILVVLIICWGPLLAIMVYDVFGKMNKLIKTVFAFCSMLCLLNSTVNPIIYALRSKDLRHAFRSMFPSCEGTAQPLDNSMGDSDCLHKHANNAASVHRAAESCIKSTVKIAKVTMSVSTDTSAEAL
# [2] = target: T1, Diacylglycerol lipase-beta (Homo sapiens) (UniProt Q8NCG7); experiment: Inhibition of recombinant DAGLbeta expressed in HEK293 cells assessed as hydrolysis of 1-stearoyl-2-arachidonoyl-glycerol to 2-AG at 25 uM after 30 mins by LC-MS method; type: cell-based
# T1 sequence (whole entry): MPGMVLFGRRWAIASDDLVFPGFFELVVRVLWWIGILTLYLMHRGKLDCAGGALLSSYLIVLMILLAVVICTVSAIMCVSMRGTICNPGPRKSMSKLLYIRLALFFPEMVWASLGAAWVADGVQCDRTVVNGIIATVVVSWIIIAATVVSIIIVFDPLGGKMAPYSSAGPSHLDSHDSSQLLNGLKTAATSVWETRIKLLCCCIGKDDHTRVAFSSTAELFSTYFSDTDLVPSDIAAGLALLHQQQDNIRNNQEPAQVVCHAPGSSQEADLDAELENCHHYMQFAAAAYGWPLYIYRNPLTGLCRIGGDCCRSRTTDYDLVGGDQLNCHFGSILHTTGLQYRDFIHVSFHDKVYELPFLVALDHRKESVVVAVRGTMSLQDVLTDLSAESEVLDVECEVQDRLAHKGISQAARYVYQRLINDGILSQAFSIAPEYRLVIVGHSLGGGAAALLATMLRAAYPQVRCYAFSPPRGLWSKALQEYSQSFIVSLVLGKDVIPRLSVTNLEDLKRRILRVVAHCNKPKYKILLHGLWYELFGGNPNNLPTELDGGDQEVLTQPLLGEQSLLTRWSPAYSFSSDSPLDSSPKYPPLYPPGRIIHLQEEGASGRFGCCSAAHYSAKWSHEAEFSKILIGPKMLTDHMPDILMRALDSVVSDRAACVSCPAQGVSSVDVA
# [3] = target: T2, Cytosolic phospholipase A2 (Homo sapiens) (UniProt P47712); experiment: Inhibition of recombinant cPLA2 4a expressed in HEK293 cells at 20 uM by radiolabeled TLC assay; type: cell-based
# T2 sequence (whole entry): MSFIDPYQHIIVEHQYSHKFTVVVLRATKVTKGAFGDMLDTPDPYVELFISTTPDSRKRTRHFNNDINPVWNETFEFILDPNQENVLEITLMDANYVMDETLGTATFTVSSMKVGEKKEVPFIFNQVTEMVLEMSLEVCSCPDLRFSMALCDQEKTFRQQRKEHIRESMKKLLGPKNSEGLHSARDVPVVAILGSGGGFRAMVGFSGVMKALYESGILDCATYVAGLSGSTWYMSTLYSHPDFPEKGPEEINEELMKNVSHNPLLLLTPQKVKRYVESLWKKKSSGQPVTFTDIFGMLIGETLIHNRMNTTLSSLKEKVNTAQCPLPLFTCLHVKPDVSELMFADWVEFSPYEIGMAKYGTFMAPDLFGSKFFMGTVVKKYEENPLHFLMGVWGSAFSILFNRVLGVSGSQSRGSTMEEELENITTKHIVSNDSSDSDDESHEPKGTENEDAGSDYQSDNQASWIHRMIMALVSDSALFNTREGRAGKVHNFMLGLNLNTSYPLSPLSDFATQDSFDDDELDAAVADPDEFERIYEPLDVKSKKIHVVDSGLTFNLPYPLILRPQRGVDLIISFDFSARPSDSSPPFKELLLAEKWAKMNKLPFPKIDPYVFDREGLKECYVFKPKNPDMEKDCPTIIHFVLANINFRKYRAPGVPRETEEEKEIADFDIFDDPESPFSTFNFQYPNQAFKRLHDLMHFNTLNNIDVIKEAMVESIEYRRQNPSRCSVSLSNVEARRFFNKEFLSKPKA
# [4] = test system: Mus musculus; experiment: Inhibition of MAGL in C57B1/6J mouse brain membrane at 4 mg/kg, ip after 4 hrs by competitive activity-based protein profiling method relative to control; type: functional; conditions: route intraperitoneal
# In short: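 Male C57Bl/6J mice (6-8 weeks, 20-26 g) dosed i.p. in 4:1 v/v PEG300:Tween80 vehicle at 4 ul g^-1; killed 4 h post-dose. Brain membrane proteomes were then labelled with FP-rhodamine (2 μM, 30 min, room temperature), resolved by SDS-PAGE and scanned in-gel for fluorescence. MAGL signal was compared with vehicle-treated controls.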
# [5] = test system: Mus musculus; experiment: Inhibition of ACOT2 in C57B1/6J mouse brain membrane at 16 mg/kg, ip after 4 hrs by competitive activity-based protein profiling-MudPIT method; type: functional, organism-based; design: dose 16 mg/kg
# In short: (§1)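 Mice were dosed 16 mg kg^-1 i.p. or vehicle and killed at 4 h. Brain membrane proteomes were labelled with FP-biotin, avidin-enriched, trypsin-digested on bead, analysed by multidimensional LC-MS and identified by SEQUEST.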
# [6] = test system: Mus musculus; experiment: Inhibition of CES31 in C57B1/6J mouse brain membrane at 16 mg/kg, ip after 4 hrs by competitive activity-based protein profiling-MudPIT method; type: functional, organism-based; design: dose 16 mg/kg; in short: as §1
# [7] = test system: Mus musculus; experiment: Inhibition of RBBP9 in C57B1/6J mouse brain membrane at 16 mg/kg, ip after 4 hrs by competitive activity-based protein profiling-MudPIT method; type: functional, organism-based; design: dose 16 mg/kg
# In short: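 After i.p. dosing in 4:1 PEG300:Tween80, male C57Bl/6J mice were killed at 4 h. Brain membrane proteomes from treated and vehicle mice were labelled with FP-biotin. Labelled proteins were enriched on avidin, digested on-bead with trypsin and analysed by multidimensional LC-MS. Proteins were identified by SEQUEST, and dosed samples were compared with vehicle.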
# [8] = test system: Mus musculus; experiment: Inhibition of FAAH in C57B1/6J mouse brain membrane assessed as elevated level of anandamide at 10 mg/kg, ip by competitive activity-based protein profiling method; type: functional, organism-based; design: dose 10 mg/kg
# [9] = test system: Mus musculus; experiment: Inhibition of MAGL in C57B1/6J mouse brain membrane assessed as increase in 2-AG level at 16 mg/kg, ip upto 24 hrs by competitive activity-based protein profiling method relative to control; type: functional; conditions: route intraperitoneal
# In short: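 Male C57Bl/6J mice dosed i.p. in 4:1 v/v PEG300:Tween80, with vehicle controls; killed at set times (0.5-24 h, or 4 h). Brain membrane 2-AG hydrolysis measured by LC-MS substrate assay, and brain 2-AG measured by lipid LC-MS, relative to vehicle.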
# [10] = test system: Mus musculus; experiment: Change in free fatty acid level in C57B1/6J mouse brain at 16 mg/kg, ip by LC-MS; type: functional, organism-based; design: dose 16 mg/kg
# In short: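 Mice received 16 mg kg^-1 i.p. in 4:1 PEG300:Tween80 and were killed at 0.5, 1, 2, 4, 8 and 24 h. Brain lipids, including N-acylethanolamines, MAGs, free fatty acids and arachidonic acid, were measured by LC-MS.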
# [11] = test system: Mus musculus; experiment: Induction of hypothermia in C57B1/6J mouse at 16 mg/kg, ip; type: functional, organism-based; design: dose 16 mg/kg
# In short: (§2)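 Male C57Bl/6J mice, 6-8 weeks, 20-26 g, given 16 mg kg^-1 i.p. in 4:1 v/v PEG300:Tween80 at 4 μl g^-1; vehicle controls received PEG300:Tween80 alone. Cannabinoid effects were scored in the tetrad test.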
# [12] = test system: Mus musculus; experiment: Induction of hypomotility in C57B1/6J mouse at 16 mg/kg, ip; type: functional, organism-based; design: dose 16 mg/kg; in short: as §2
# [13] = test system: Mus musculus; experiment: Analgesic activity against CB1 receptor deficient C57B1/6J mouse at 16 mg/kg, ip; type: functional, organism-based; design: dose 16 mg/kg; in short: as §2
smiles,measurement,setting,value
O=C(Oc1ccc([N+](=O)[O-])cc1)N1CCC(C(O)(c2ccc3c(c2)OCO3)c2ccc3c(c2)OCO3)CC1,Activity,[1],inactive
same,inhibition,[2],inactive
same,inhibition,[3],inactive
same,fold change (FC),[4],5
same,inhibition,[5],inactive
same,inhibition,[6],inactive
same,inhibition,[7],inactive
same,inhibition,[8],Active
same,inhibition in vivo at 16 mg/kg,[9],> 80%
same,Activity,[10],inactive
same,Activity,[11],Active
same,Activity,[12],Active
same,Activity,[13],inactive
